Laboratory results as given in ChEMBL document CHEMBL4257471, “Orthoester functionalized N-guanidino derivatives of 1,5-dideoxy-1,5-imino-d-xylitol as pH-responsive inhibitors of β-glucocerebrosidase” (Medchemcomm, 2017).
Changes are numbered by the printed parent chain. Activity calls are given as the source filed them. The rule behind the calls is not given here.

Experiments:
[1] = Inhibition of yeast alpha-glucosidase pre-incubated for 5 mins followed by p-nitrophenyl-alpha-D-glucopyranoside substrate addition and measured after 30 mins by spectrophotometric assay; design: species or system Saccharomyces cerevisiae
Procedure, shortened: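 Enzyme at 0.05 U mL⁻¹; p-nitrophenyl-α-D-glucopyranoside substrate at 0.7 mM final in 100 mM sodium phosphate, pH 7.2. IC50 values in μM averaged from triple independent duplicate analysis.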

Alpha-galactosidase = Alpha-galactosidase (Coffea arabica, UniProt Q42656); assay: Inhibition of green coffee beans alpha-galactosidase pre-incubated for 5 mins followed by p-nitrophenyl-alpha-D-galactopyranoside substrate addition and measured after 30 mins by spectrophotometric assay
Procedure, shortened: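 Enzyme at 0.05 U mL⁻¹ with p-nitrophenyl-α-D-galactopyranoside, 0.7 mM final, in sodium phosphate buffer (100 mM, pH 6.8). IC50 values in μM are averages of triple independent duplicate runs.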

[2] = Inhibition of almond beta-glucosidase pre-incubated for 5 mins followed by p-nitrophenyl-beta-D-glucopyranoside substrate addition and measured after 30 mins by spectrophotometric assay; design: species or system Prunus dulcis
Procedure, shortened: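 Enzyme at 0.05 U mL⁻¹ with p-nitrophenyl-β-D-glucopyranoside, 0.7 mM final, in 100 mM sodium acetate, pH 5.0. IC50 values in μM are means of triple independent duplicate analyses.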

Beta-galactosidase = molecular target: T1, Beta-galactosidase (Bos taurus, UniProt Q58D55); assay: Inhibition of bovine liver beta-galactosidase pre-incubated for 5 mins followed by p-nitrophenyl-beta-D-galactopyranoside substrate addition and measured after 30 mins by spectrophotometric assay
T1 sequence (Q58D55 whole entry): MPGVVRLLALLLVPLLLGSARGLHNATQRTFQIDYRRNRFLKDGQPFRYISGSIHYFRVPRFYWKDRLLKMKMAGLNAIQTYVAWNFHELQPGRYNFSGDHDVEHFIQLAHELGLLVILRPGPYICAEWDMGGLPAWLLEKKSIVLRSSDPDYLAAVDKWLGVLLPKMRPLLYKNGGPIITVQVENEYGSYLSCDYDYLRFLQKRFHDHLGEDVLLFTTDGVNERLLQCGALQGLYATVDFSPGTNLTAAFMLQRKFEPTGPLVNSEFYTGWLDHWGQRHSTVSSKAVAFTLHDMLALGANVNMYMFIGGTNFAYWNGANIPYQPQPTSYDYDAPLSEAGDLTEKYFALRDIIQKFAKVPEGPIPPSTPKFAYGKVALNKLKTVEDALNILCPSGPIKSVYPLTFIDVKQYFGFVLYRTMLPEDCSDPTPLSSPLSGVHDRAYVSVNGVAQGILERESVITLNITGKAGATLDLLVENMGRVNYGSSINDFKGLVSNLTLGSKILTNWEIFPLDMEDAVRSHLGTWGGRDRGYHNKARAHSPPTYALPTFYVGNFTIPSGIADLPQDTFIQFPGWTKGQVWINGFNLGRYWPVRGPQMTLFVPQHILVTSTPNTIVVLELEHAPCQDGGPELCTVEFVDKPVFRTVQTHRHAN
Procedure, shortened: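 Enzyme at 0.05 U mL⁻¹; p-nitrophenyl-β-D-galactopyranoside substrate, 0.7 mM final, in 100 mM sodium phosphate buffer, pH 7.2. IC50 values in μM from triple independent duplicate analysis.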

[3] = Inhibition of Penicillium decumbens naringinase pre-incubated for 5 mins followed by p-nitrophenyl-beta-D-glucopyranoside substrate addition and measured after 30 mins by spectrophotometric assay
Procedure, shortened: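 Enzyme at 0.06 U mL⁻¹; substrate p-nitrophenyl-β-D-glucopyranoside at 0.7 mM final in 100 mM sodium acetate buffer, pH 5.0. IC50 values in μM, averaged from triple independent duplicate runs.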

[4] = molecular target: T2, Lysosomal acid glucosylceramidase (Homo sapiens, UniProt P04062); assay: Inhibition of recombinant human GBA pre-incubated for 30 mins followed by 4-methylumbelliferyl-beta-D-glucopyranoside substrate addition and measured after 10 mins using compound incubated at pH 7 buffer for 24 hrs prior to test by fluorescence assay
T2 sequence (P04062 whole entry): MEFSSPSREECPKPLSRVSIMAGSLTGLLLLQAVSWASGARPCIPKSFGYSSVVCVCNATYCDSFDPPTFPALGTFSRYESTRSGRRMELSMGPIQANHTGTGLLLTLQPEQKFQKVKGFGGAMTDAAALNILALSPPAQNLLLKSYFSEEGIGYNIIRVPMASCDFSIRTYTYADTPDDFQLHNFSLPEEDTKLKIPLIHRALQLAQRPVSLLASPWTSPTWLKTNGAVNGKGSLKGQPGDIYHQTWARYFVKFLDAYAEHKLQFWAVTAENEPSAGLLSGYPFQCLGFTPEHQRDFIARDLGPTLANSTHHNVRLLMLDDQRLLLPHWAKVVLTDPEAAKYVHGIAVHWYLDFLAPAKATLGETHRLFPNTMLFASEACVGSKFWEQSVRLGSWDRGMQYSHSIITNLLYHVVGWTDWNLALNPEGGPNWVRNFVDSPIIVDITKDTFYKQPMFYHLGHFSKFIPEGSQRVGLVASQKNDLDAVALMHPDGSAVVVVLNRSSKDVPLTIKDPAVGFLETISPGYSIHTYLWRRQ

[5] = molecular target: T2, Lysosomal acid glucosylceramidase; assay: Inhibition of recombinant human GBA pre-incubated for 30 mins followed by 4-methylumbelliferyl-beta-D-glucopyranoside substrate addition and measured after 10 mins using compound incubated at pH 5.2 for 24 hrs prior to test by fluorescence assay
Galactocerebrosidase = molecular target: T3, Galactocerebrosidase (Homo sapiens, UniProt P54803); assay: Inhibition of recombinant human GALC at pH 5.2 pre-incubated for 10 mins followed by 4-methylumbelliferyl-beta-D-galactopyranoside substrate addition and measured after 20 mins by fluorescence assay
T3 sequence (P54803 whole entry): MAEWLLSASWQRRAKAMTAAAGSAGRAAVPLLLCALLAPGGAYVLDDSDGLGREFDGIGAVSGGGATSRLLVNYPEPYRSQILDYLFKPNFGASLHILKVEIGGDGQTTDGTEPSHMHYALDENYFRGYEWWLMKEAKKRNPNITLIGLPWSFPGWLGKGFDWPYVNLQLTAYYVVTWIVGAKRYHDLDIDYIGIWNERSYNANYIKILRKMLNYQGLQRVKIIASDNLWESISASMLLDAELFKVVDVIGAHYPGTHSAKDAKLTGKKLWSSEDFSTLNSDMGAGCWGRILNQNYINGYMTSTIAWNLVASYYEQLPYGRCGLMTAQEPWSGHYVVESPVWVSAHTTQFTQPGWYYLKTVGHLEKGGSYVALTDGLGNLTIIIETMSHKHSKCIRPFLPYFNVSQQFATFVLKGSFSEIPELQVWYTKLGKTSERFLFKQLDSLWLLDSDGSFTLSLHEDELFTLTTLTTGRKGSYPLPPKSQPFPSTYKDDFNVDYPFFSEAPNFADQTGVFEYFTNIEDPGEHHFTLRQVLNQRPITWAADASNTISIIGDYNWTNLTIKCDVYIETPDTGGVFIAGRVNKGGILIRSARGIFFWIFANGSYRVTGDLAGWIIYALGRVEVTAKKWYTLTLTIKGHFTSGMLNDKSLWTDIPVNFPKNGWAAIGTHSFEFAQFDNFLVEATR
Procedure, shortened: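 Human recombinant enzyme assayed with 4-methylumbelliferyl-β-D-galactopyranoside substrate. IC50 values in μM, averaged from triple independent duplicate analysis.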

[6] = Drug degradation in aqueous solution at room temperature after 6 days; format: physicochemical; conditions: read-out: Drug degradation
[7] = test system: T4, Lysosomal acid glucosylceramidase (Homo sapiens), P04062 [N409S]; assay: Chaperone activity at GBA N370S mutant in Gaucher disease patient-derived fibroblasts assessed as restoration of enzyme activity at 1 to 10000 nM after 4 days by 4-methylumbelliferyl-beta-D-glucopyranoside substrate based fluorescence assay
T4 sequence (whole entry): T2 sequence (P04062 whole entry) with N409S

[8] = test system: T5, Lysosomal acid glucosylceramidase (Homo sapiens), P04062 [L483P]; assay: Chaperone activity at GBA L444P mutant in Gaucher disease patient-derived fibroblasts assessed as restoration of enzyme activity at 1 to 10000 nM after 4 days by 4-methylumbelliferyl-beta-D-glucopyranoside substrate based fluorescence assay
T5 sequence (whole entry): T2 sequence (P04062 whole entry) with L483P

Chain of Alpha-galactosidase (Q42656 whole entry): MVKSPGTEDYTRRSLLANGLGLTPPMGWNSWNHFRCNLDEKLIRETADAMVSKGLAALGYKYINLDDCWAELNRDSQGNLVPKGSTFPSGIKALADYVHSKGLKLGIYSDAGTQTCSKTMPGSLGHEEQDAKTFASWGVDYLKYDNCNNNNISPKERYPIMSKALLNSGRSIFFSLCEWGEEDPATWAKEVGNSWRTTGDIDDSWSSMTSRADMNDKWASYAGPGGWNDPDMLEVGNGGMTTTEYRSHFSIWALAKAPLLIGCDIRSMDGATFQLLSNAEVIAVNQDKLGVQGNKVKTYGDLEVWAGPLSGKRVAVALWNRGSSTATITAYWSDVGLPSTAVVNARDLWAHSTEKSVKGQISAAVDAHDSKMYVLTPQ

SMILES: CCCCCCCCOC1OCC(CNC(=N)N2C[C@@H](O)[C@H](O)[C@@H](O)C2)O1 (stereo partly drawn)
- IC50 [1]: > 30 µM
- IC50 (Alpha-galactosidase): > 30 µM
- IC50 [2]: 14.6 µM
- IC50 (Beta-galactosidase): > 30 µM
- IC50 [3]: > 30 µM
- IC50 [4]: 25 nM
- IC50 [5]: > 30 µM
- IC50 (Galactocerebrosidase): > 30 µM
- degraded at 144 h [6]: < 3%
- Activity [7]: Active
- Activity [8]: inactive

SMILES: CCCCOC1OCC(CNC(=N)N2C[C@@H](O)[C@H](O)[C@@H](O)C2)O1 (stereo partly drawn)
- IC50 [1]: > 30 µM
- IC50 (Alpha-galactosidase): > 30 µM
- IC50 [2]: 19.2 µM
- IC50 (Beta-galactosidase): > 30 µM
- IC50 [3]: > 30 µM
- IC50 [4]: 2560 nM
- IC50 [5]: > 30 µM
- IC50 (Galactocerebrosidase): > 30 µM
- degraded at 144 h [6]: < 3%
- Activity [7]: Active

SMILES: CCCCCCCCCN1C[C@H](O)[C@@H](O)[C@H](O)[C@H]1CO
- IC50 [1]: > 30 µM
- IC50 (Alpha-galactosidase): > 30 µM
- IC50 [2]: > 30 µM
- IC50 (Beta-galactosidase): > 30 µM
- IC50 [3]: 0.085 µM
- IC50 (Galactocerebrosidase): > 30 µM

SMILES: OC[C@H]1CNC[C@@H](O)[C@@H]1O
- Activity [7]: Active
